Experimental data reported in ChEMBL document CHEMBL4665824, “Characterization and Discovery of a Selective Small-Molecule Modulator of Mitochondrial Complex I Targeting a Unique Binding Site” (J Med Chem, 2020).
Activity calls are given as the source filed them. The rule behind the calls is not given here.

How the values were obtained:
[1] = tested on: Mus musculus; experiment: Inhibition of mitochondrial complex 1 in 10 months old transgenic AD mouse model assessed as suppression of state 3 respiration of pyruvate at 50 mg/kg, po QD for 8 weeks; type: functional, organism-based
[2] = tested on: MC65; experiment: Inhibition of mitochondrial complex 1 in human MC65 cells assessed as inhibition of antimycin A-induced ROS production at 1 to 3 uM incubated for 12 hrs by mitoSOX fluorescence based flow cytometry; type: cell-based; settings: dose microM 1-3, time 12.0 hrs
[3] = species: Mus musculus; experiment: Inhibition of mitochondrial complex 1 in permeabilized mouse brain mitochondria assessed as reduction in ROS production at 2 to 6 uM incubated for 1 hr in presence of NADH by Amplex Red and horseradish peroxidase based assay; settings: dose microM 2-6, time 1.0 hrs
Method in brief: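 Permeabilized mouse brain mitochondria (0.1 mg protein/ml) were pretreated with compound for 1 h at 30 °C. H2O2 release was triggered with NADH (10 μM) and detected by Amplex Red (50 μM) oxidation with HRP (0.1 U/ml) at Ex/Em 530/590 nm. Output was calibrated against an H2O2 standard curve (linear to 2 μM). N=6, mean ± SEM, Student t-test.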

[4] = Effect on ADP/O ratio in 5 months old transgenic AD mouse model in presence of succinate at 50 mg/kg, po dosed 5 times/week for 2 weeks (1.4 +/- 0.1); type: functional
[5] = tested on: Cortical neuron; experiment: Inhibition of mitochondrial complex 1 in mouse cortical neurons assessed as inhibition of MPP+-induced mitochondrial depolarization incubated for 24 hrs by fluorescence based assay
Method in brief: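 Primary cortical neurons from E15.5 C57BL/6J embryos (DIV 14; 5×10^4 cells/well) were given compound plus MPP+ for 24 h. They were then loaded with TMRM (1 μM final, 30 min) and washed twice with PBS. Dye was released with 50% DMSO/0.5% Triton in water and read at Ex/Em 548/574 nm.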

[6] = tested on: Mus musculus; experiment: Effect on ADP/O ratio in 5 months old transgenic AD mouse model at 50 mg/kg, po dosed 5 times/week for 2 weeks; type: functional, organism-based
[7] = tested on: Mus musculus; experiment: Effect on respiratory control ratio in 5 months old transgenic AD mouse model in presence of succinate at 50 mg/kg, po dosed 5 times/week for 2 weeks (2.5 +/- 0. 2); type: functional
[8] = tested on: MC65; experiment: Inhibition of mitochondrial complex 1 in human MC65 cells assessed as inhibition of rotenone-induced ROS production by measuring ROS production rate at 1 uM incubated for 12 hrs by mitoSOX fluorescence based flow cytometry (reference value: 8.3 RFU/min)
[9] = tested on: Mus musculus; experiment: Effect on respiratory control ratio in 5 months old transgenic AD mouse model in presence of pyruvate and malate at 50 mg/kg, po dosed 5 times/week for 2 weeks (4.1 +/- 0.7); type: functional
[10] = tested on: MC65; experiment: Effect on mitochondrial membrane potential in human MC65 cells at 0.3 to 1 uM incubated for 48 hrs by flow cytometry; type: functional, cell-based; settings: dose microM 0.3-1, time 48.0 hrs
[11] = tested on: Cerebral cortex; experiment: Effect on respiratory control ratio in C57BL/6 mouse cerebral cortex mitochondria at 2 uM (reference value: 5.3)
[12] = tested on: Mus musculus; experiment: Effect on respiratory control ratio in 5 months old transgenic AD mouse model at 50 mg/kg, po dosed 5 times/week for 2 weeks; type: functional, organism-based
[13] = Inhibition of mitochondrial complex 1 in 5 months old transgenic AD mouse model assessed as suppression of maximal rate of ADP-stimulated respiration of pyruvate at 50 mg/kg, po dosed 5 times/week for 2 weeks; type: functional; settings: 336 h
[14] = tested on: SH-SY5Y; experiment: Inhibition of mitochondrial complex 1 in human SH-SY5Y cells assessed as inhibition of MPP+-induced mitochondrial depolarization in presence of 10 uM trolox incubated for 24 hrs by fluorescence based assay; type: cell-based
Method in brief: (§1)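 SH-SY5Y cells (4×10^5/well) treated with compound, NAC (10 μM) or trolox (10 μM) plus MPP+ (30 μM) for 24 h. TMRM added at 100 nM final for 30 min. Cells trypsinized, resuspended in PBS and read by flow cytometry.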

[15] = species: Mus musculus; experiment: Inhibition of mitochondrial complex 1 in C57BL/6 mouse cerebral cortex mitochondria assessed as reduction in ETC enzymatic activity at 2 uM relative to control
Method in brief: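 Detergent-solubilized mouse brain mitochondria (N=6) treated with 2 μM compound, then electron transport chain enzyme activities determined.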

[16] = Effect on ADP/O ratio in 5 months old transgenic AD mouse model in presence of pyruvate and malate at 50 mg/kg, po dosed 5 times/week for 2 weeks (2.6 +/- 0.2); type: functional
[17] = tested on: MC65; experiment: Inhibition of mitochondrial complex 1 in human MC65 cells assessed as inhibition of ROS production incubated for 48 hrs by mitoSOX fluorescence based flow cytometry; type: cell-based
Method in brief: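 MC65 cells in Opti-MEM (1.6×10^6/well) incubated with compound at 37 °C for 48 h, with or without tetracycline. Collected into HBSS and stained with mitoSOX (2.5 μM) 20 min at 37 °C. Washed twice, then mean fluorescence intensity read by flow cytometry.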

[18] = tested on: SH-SY5Y; experiment: Inhibition of mitochondrial complex 1 in human SH-SY5Y cells assessed as inhibition of MPP+-induced mitochondrial depolarization in presence of 10 uM NAC incubated for 24 hrs by fluorescence based assay; type: cell-based; method in brief: as §1
[19] = species: Mus musculus; experiment: Inhibition of mitochondrial complex 2 in C57BL/6 mouse cerebral cortex mitochondria assessed as modulation of maximal rate of ADP-stimulated respiration of succinate at 2 uM
[20] = tested on: Cortical neuron; experiment: Inhibition of mitochondrial complex 1 in mouse cortical neurons assessed as inhibition of rotenone-induced ROS production by measuring ROS production rate at 1 uM incubated for 12 hrs by mitoSOX fluorescence based flow cytometry (Rvb =3.3 RFU/min)
[21] = tested on: Cerebral cortex; experiment: Effect on ADP/O ratio in C57BL/6 mouse cerebral cortex mitochondria at 2 uM (reference value: 2.9)
[22] = tested on: MC65; experiment: Effect on ATP content in human MC65 cells at 0.1 to 1 uM incubated for 48 hrs; type: functional, cell-based; settings: dose microM 0.1-1, time 48.0 hrs
[23] = tested on: SH-SY5Y; experiment: Inhibition of mitochondrial complex 1 in human SH-SY5Y cells assessed as inhibition of MPP+-induced mitochondrial depolarization incubated for 24 hrs by fluorescence based assay; type: cell-based
Method in brief: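 SH-SY5Y cells (4×10^5 per well) were co-treated with compound and MPP+ (30 μM) for 24 h at 37 °C. TMRM was then added to 100 nM final for 30 min. Cells were trypsinized, pelleted, resuspended in PBS, and membrane potential fluorescence was read by flow cytometry.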

[24] = species: Mus musculus; experiment: Inhibition of mitochondrial complex 1 in C57BL/6 mouse cerebral cortex mitochondria assessed as modulation of maximal rate of ADP-stimulated respiration of pyruvate at 2 uM
Method in brief: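 Mitochondria isolated from C57BL/6 mouse cerebral cortex (N=6) with vehicle or 2 μM compound. Oxygen consumption measured by Clark-type electrode at 30 °C with pyruvate/malate (20/5 mM) or succinate (20 mM). ADP-stimulated (state 3) and state 4 rates recorded; RCR taken as state 3/state 4, with ADP/O also derived.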

[25] = tested on: Mus musculus; experiment: Inhibition of mitochondrial complex 1 in 5 months old transgenic AD mouse model assessed as suppression of state 3 respiration of pyruvate at 50 mg/kg, po dosed 5 times/week for 2 weeks; type: functional, organism-based
[26] = Inhibition of mitochondrial complex 1 in 10 months old transgenic AD mouse model assessed as suppression of maximal rate of ADP-stimulated respiration of pyruvate at 50 mg/kg, po QD for 8 weeks; type: functional; settings: 1344 h

inhibition [19]: inactive
SMILES: COc1ccc2[nH]cc(CCNC(=O)CC(=O)CCc3ccc(O)cc3)c2c1
inhibition [1]: Active
inhibition [2]: inactive
inhibition [3]: Active
Ratio [4]: 1.3
inhibition [5]: Dose-dependent effect
Activity [6]: inactive
Ratio [7]: 2.7
Activity [8]: 5.8 RFU/min
Ratio [9]: 4.2
Activity [10]: inactive
Ratio [11]: 4.7
Activity [12]: inactive
inhibition in vivo at 50 mg/kg [13]: 9%
inhibition [14]: Active
inhibition [15]: 20%
Ratio [16]: 2.6
inhibition [17]: Dose-dependent effect
inhibition [18]: Active
Activity [20]: 2 RFU/min
Ratio [21]: 3.1
Activity [22]: inactive
inhibition [23]: Dose-dependent effect
inhibition [24]: Active
inhibition [25]: Active
inhibition in vivo at 50 mg/kg [26]: 25%
